Compound activity from PubChem BioAssay.
The list is not random: actives were taken first. Their share in the collection is about 4.6%.
OX1R antag-1: antagonists of human orexin 1 receptor (OX1R); 330,000 tested, 1.8% active; inhibition, % at 6.6 µM; OX1R-expressing cells, FRET antagonist read-out; Orexin/Hypocretin receptor type 1 (Homo sapiens), O43613; in the data active = inhibition mostly above about 38%, no sharp cut-off; inactive = mostly below about 40%;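 also: 0% = agonist challenge alone and 100% = reference antagonist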
Target sequence (O43613 whole entry, looked up): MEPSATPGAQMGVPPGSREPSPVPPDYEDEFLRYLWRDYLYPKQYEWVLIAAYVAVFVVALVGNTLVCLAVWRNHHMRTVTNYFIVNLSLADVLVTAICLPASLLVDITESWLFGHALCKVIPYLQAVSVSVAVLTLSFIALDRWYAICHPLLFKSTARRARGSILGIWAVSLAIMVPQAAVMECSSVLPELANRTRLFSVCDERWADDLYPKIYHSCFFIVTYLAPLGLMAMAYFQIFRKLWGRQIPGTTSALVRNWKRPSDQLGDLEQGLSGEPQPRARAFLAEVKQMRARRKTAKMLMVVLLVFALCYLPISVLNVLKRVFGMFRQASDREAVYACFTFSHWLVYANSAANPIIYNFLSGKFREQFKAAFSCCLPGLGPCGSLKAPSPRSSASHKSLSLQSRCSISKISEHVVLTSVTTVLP
GPR7 antagonist: GPR7 receptor antagonists, primary screen, cell-based, fluorescence, single concentration. AID 1861, 2009. Neuropeptides B/W receptor type 1 (Homo sapiens), P48145. 290,000 tested, 1.1% active. GPR7-expressing cells, fluorescence antagonist assay. inhibition, % at 4.4 µM; in the data active = inhibition above about 16%, passing the limit was not always enough;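 also: cells stimulated with the agonist NPW; 0% = agonist with vehicle and 100% = vehicle without agonist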
CHO parental Ca: ATP-evoked calcium signal inhibitors, parental CHO, primary screen, counter-screen for OX1R antagonist project, cell-based, fluorescence, Fluo-8 calcium dye; 330,000 tested, 0.63% active; parental CHO-K1, ATP-induced calcium, Fluo-8 fluorescence; inhibition, % at 5.6 µM;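 active = inhibition above that plate's mean sample inhibition plus 3 SD, cut at about 26% in these data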;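 also: 0% = ATP-challenged DMSO wells and 100% = DMSO wells without ATP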
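Test system: untransfected parental CHO cell line; also added: ATP stimulus; dosing: 5.6 µM, single dose; signal: calcium-sensitive Fluo-8 fluorescence; measure: percent inhibition of ATP-evoked calcium rise, normalized to controls; benchmarks: low control ATP plus DMSO, high control DMSO only; replication: one well per compound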
TAAR1 ag: human TAAR1 agonists, primary screen, Fluo-8 calcium fluorescence, CHO RD-HGA16 cells; 360,000 tested, 0.99% active; vehicle wells 0%, saturating PEA agonist 100%; Trace amine-associated receptor 1 (Homo sapiens), Q96RJ0; activation, % at 3 µM;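 active = activation above the mean activation of all test compounds in the run plus 3 SD, cut at about 38% in these data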
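test system = CHO RD-HGA16 cells carrying human TAAR1 plus Gα16 | schedule = 17-24 h seeding, 75 min 37 °C dye, 30 min RT | compound dosing = 3 µM single concentration | control set = DMSO and PEA EC100 | replicates = n 1 | signal = Fluo-8 fluorescence, 5 s baseline then 140 s kinetic read | measure = percent activation vs PEA EC100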
OX1R antag-2: OX1R (HCRTR1) antagonists, primary screen, fluorescence, CHO/OX1R cells, Fluo-8 calcium, orexin A. Orexin/Hypocretin receptor type 1 (Homo sapiens), O43613. Fluo-8 calcium fluorescence. inhibition, % at 5 µM. 330,000 tested, 0.43% active. AID 434989, 2010;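 active = inhibition above its plate's threshold, mean inhibition of all tested compounds on the plate plus 3 SD, cut at about 37% in these data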;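 also: 0% = orexin A challenge wells and 100% = SB-334867-A antagonist wells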
TAAR1 antag: human TAAR1 antagonists, primary screen, Fluo-8 calcium fluorescence, CHO RD-HGA16 cells. Trace amine-associated receptor 1 (Homo sapiens), Q96RJ0. antagonist. inhibition, % at 3 µM. 360,000 tested, 1.5% active;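 active = inhibition above a per-plate cutoff, the mean inhibition of test compounds on that plate plus 3 SD, cut at about 49% in these data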;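 also: 0% = DMSO plus EC80 beta-PEA response and 100% = DMSO alone without agonist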
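Test system: RD-HGA16 CHO cells with stable hTAAR1 and Gα16 / Probe or stimulus: EC80 β-phenethylamine stimulus / Times: seeding 17-24 h prior, 75-min 37 °C, 30-min RT dye loading / Detection: Fluo-8 calcium-sensitive fluorescence / Read-out basis: % inhibition scaled between DMSO and EC80 PEA controls / Repeats: singlicate, one well per test compound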
OX1R HTRF confirm: OX1R (HCRTR1) antagonists, confirmation, cell-based, HTRF | OX1R-expressing cells, HTRF antagonist assay | 1,800 tested, 49% active | shares compounds with OX1R antag-1 | inhibition, % at 6.6 µM | AID 492964, 2010; in the data active = inhibition above about 55%;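 also: CHO cells expressing OX1R stimulated with orexin A at about EC80; 0% = agonist challenge alone and 100% = reference antagonist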
CHO-K1 HTRF cnt: signal inhibition in parental CHO-K1 cells, counter-screen for OX1R antagonist project, cell-based, HTRF; inhibition, % at 6.6 µM; HTRF counterscreen; shares compounds with OX1R antag-1; 1,800 tested, 48% active; in the data active = inhibition above about 17%;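 also: 0% = agonist challenge with vehicle and 100% = vehicle alone without agonist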
Numbers without * were called inactive; · = no result shown.

SMILES	OX1R antag-1	GPR7 antagonist	CHO parental Ca	TAAR1 ag	OX1R antag-2	TAAR1 antag	OX1R HTRF confirm	CHO-K1 HTRF cnt
C[C@H]1CN([C@@H](C)CO)C(=O)CCCn2nncc2CO[C@@H]1CN(C)S(=O)(=O)c1ccc(Oc2ccccc2)nc1	·	·	·	1	·	3	·	·
Cc1ccccc1CN1CCN(CC2CC2)CC1CCO (stereo not given)	7	-8	-15	0	-23	-9	·	·
C/[N+]([O-])=C1\Cc2ccccc2C1=O	105*	0	-12	13	-16	-12	52	63*
O=C(O)COc1ccccc1/C=C1\SC(=S)N(/N=C/c2ccccc2O)C1=O	98*	-8	6	5	-1	-12	70*	46*
O=C(CN1CCN(c2ccc(O)cc2)CC1)Nc1cc([N+](=O)[O-])ccc1Cl	79*	-4	-7	6	8	10	32	47*
COc1cccc(-c2nc(-c3ccccn3)no2)c1OC	32	1	-9	3	-20	1	·	·
COc1cc(C(=O)N2CCCN(c3nc4cc(C)ccc4cc3C#N)CC2)cc(OC)c1OC	80*	·	-30	8	24	4	86*	5
CN1CCN(S(=O)(=O)c2cccc(C(=O)N(C)CC(=O)Nc3ccc(F)c(F)c3F)c2)CC1	14	·	-22	0	-14	-23	·	·
c1ccc(-c2cn(C[C@H]3CC[C@@H]([C@@H]4CC[C@H](Cn5cc(-c6ccccc6)nn5)O4)O3)nn2)cc1	36	9	-24	13	-43	9	·	·
CCOc1ccc(/C=C2\SC(=S)NC2=O)cc1OC	46	-20	2	0	-21	3	·	·
O=C(NCCCn1ccnc1)/C(=C/c1ccccc1)NC(=O)c1ccccc1	15	4	12	1	-2	-7	·	·
O=C(CCC(=O)OCc1ccc([N+](=O)[O-])cc1)Nc1ccccc1Cl	16	-4	-2	9	-7	4	·	·
O=C1C(Cl)=C(N2CCC(C(=O)O)CC2)C(=O)c2ccccc21	101*	-15	-15	·	-7	·	52	64*
COc1cccc2c1nc(C)c1cc(C)oc12	23	-7	-29	11	-14	-1	·	·
CC(=Nc1ccc(O)cc1)c1sc2ccccc2c1O	27	-19	5	16	3	19	·	·
CN1CCN(C2Cc3ccccc3Sc3ccc(Cl)cc32)CC1 (stereo not given)	4	·	-11	27	-26	12	·	·
Nc1nc(SCC(=O)Nc2cccc(S(=O)(=O)N3CCCCCC3)c2)n[nH]1	89*	-2	-1	-1	-12	0	15	4
CC1=C(C(=O)NC2CC(C)(C)Cc3c2cnn3-c2cccc(F)c2)OCCO1 (stereo not given)	3	7	-8	3	-12	-13	·	·
COc1ccc(/C=C/C(=O)OCC(=O)NCCC2=CCCCC2)cc1S(=O)(=O)N1CCOCC1	5	0	-7	7	-21	-20	·	·
O=c1c2c(-c3ccc([N+](=O)[O-])cc3)csc2nc2n1CCC2	95*	-5	-30	0	-3	-4	40	48*
CCOC(=O)c1[nH]c(C)c(C(=O)OCC)c1C	15	-10	-17	-2	-8	-29	·	·
CCN(CC)C(=O)CN(C)S(=O)(=O)c1cccc2nsnc12	114*	-1	-1	3	-20	-8	40	38*
CCn1cc(CN(C)C(=O)/C=C/c2ccc([N+](=O)[O-])cc2)c(C)n1	92*	-3	-3	4	0	-12	35	35*
CN(CC(=O)NCC(c1ccco1)N1CCCCC1)S(=O)(=O)c1ccc(Cl)cc1 (stereo not given)	20	·	22	-2	-17	-19	·	·
O=C(Nc1ccc2oc(-c3ccccc3)nc2c1)c1cccs1	82*	-16	-14	10	17	14	48	7
SMILES	OX1R antag-1	GPR7 antagonist	CHO parental Ca	TAAR1 ag	OX1R antag-2	TAAR1 antag	OX1R HTRF confirm	CHO-K1 HTRF cnt
O=C(c1cc(Br)c(Br)s1)N1CCN(c2ccccn2)CC1	24	-2	-12	3	-26	28	·	·
COc1ccc(-n2nc([N+](=O)[O-])c(=NCc3cccnc3)n2O)cc1	123*	3	-9	0	-3	-8	61*	78*
CCOc1ccc2nc(SCC(=O)Nc3ccc4[nH]c(=O)[nH]c4c3)[nH]c2c1	15	·	6	1	-21	-20	·	·
O=C(NCCN1C(=O)S/C(=C\c2ccc(Cl)c([N+](=O)[O-])c2)C1=O)C1=COCCO1	83*	·	-3	11	-2	27	48	57*
O=C(CSc1ccccc1)NN1C(=O)c2ccccc2C1=O	12	-9	0	1	0	3	·	·
CCN(C(=O)COC(=O)CCS(=O)(=O)c1ccccc1)c1c(N)n(Cc2ccccc2)c(=O)[nH]c1=O	·	·	·	9	·	-8	·	·
O=C(NCCN1CCOCC1)c1cc(Sc2ccccc2Cl)nc2ccccc12	91*	2	-16	5	19	6	90*	3
COc1ccc2c(c1O)C(=O)c1ccccc1C2=O	9	-14	-3	·	-2	·	·	·
N#CCCN(C(=O)CSc1ncccn1)c1ccc2c(c1)OCCO2	1	·	-13	-1	-4	10	·	·
CCN1CCc2c(C#N)c(N3CCOCC3)nc(NCCO)c2C1	78*	0	1	4	-1	5	7	-1
Cc1ccc(CN2CCCN(Cc3c(F)cccc3Cl)S2(=O)=O)cc1	7	-6	24	13	-4	32	·	·
Cc1c(C#N)c(O)n(CCO)c(=O)c1N=Nc1ccc(S(N)(=O)=O)cc1	161*	-26	-9	1	-24	-11	64*	83*
Cc1cc(C)n2nc(CC#N)c(C#N)c2n1	27	1	4	0	8	5	·	·
O=C(Nc1ccc2nc(-c3cccs3)[nH]c2c1)c1cccs1	93*	-8	-4	17	10	25	25	0
N#C/C(=C\c1ccc([N+](=O)[O-])cc1)c1ccccn1	121*	-10	-14	-2	-7	4	53	51*
O=C(NN1C(=O)c2ccccc2NC1c1ccccn1)c1ccccc1 (stereo not given)	12	0	-10	2	-8	-2	·	·
CC(=O)c1sc(NC(=O)C2(F)C(F)(F)C(F)(F)C(F)(F)C(F)(F)C2(F)F)nc1C	80*	11	16	9	35	-5	71*	26*
